# Screening results (PubChem BioAssay)
# Compounds with a hit are over-represented: about 1.6% of the library has one in this group of screens.
# Arrestin-AP2 inh = human beta-arrestin and AP2 interaction inhibition | AID 504490 | FITC-arrestin peptide / GST-AP2 beads, flow cytometry; AP2 beta2 appendage carries R879A mutation | inhibition, % at 10 µM | hit rate 0.31% among 340,000;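 active = inhibition above a set limit, near 3 SD of compounds lacking own fluorescence, cut at about 54% in these data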;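 note: plate controls were DMSO wells for no effect and 5 µM unlabelled arrestin peptide for full effect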
#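 System: GST-tagged AP2 beta2-adaptin appendage (R879A) on 4 µm glutathione beads / Reagent: FITC-arrestin peptide, 50 nM / Detection: HyperCyt-sampled flow cytometry, FL1 channel, ex 488/em 535 nm / Timing: 12 min plus 1 h, RT / Buffer or medium: PBS plus Tween 20 (0.05%) and BSA (0.1%)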
# LANA-H2B inh = blocks KSHV LANA binding to histone H2A/H2B | Q9QR71 | hit rate 0.6% among 320,000 | inhibition, % (no concentration beside the values) | cell-free LANA-H2A/H2B peptide, fluorescence polarization; in the data active = inhibition mostly above about 10%, no sharp cut-off; inactive = mostly below about 6.7%
# DSG3 Ab inh = inhibitors of pemphigus antibody binding to human desmoglein-3; P32926; DSG3-coupled beads, scFv-anti-DSG3-GFP binding, flow cytometry; active compounds read low; binding (percent of control), % at 10 µM; hit rate 0.48% among 310,000;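 active = binding more than 3 SD below its plate's average and above zero; inconclusive = below that plate limit but binding exactly zero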;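 note: hits lower antibody fragment binding to DSG3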
# T cell HTS = modulates CD8 T cell binding to vesicles | 2C CD8+ T cell-vesicle binding, flow cytometry; active compounds read low | response (vesicle binding), % at 7 µM | hit rate 0.068% among 330,000 | AID 2052;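 active = response, share of CD8 T cells binding vesicles, and their 90th percentile fluorescence all below set limits, cut at about 80% in these data, passing the limit was not always enough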;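 note: values below 100% mean blocked vesicle binding to the CD8+ T cells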
#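 Material: murine 2C transgenic CD8+ T lymphocytes / Also added: QL9-peptide-loaded Drosophila micro-vesicles bearing Ld, ICAM-1 and B7-1 / Schedule: binding step 1.5 h, 37 °C, antibody labelling 20 min, ice / Signal: flow cytometry, PE anti-B7-1 (FL2) versus Alexa647 anti-CD8 (FL8), PFA-fixed / Evaluation: percent CD8+ FL2 mean versus row control / Benchmarks: naked versus QL9-loaded vesicles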
# JMJD2C inh = human JMJD2C demethylase inhibition. Q9H3R0. GST-JMJD2C(1-420) H3K9me3 demethylation, DELFIA europium. inhibition, % at 2.35 µM. hit rate 0.069% among 330,000. AID 2099;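 active = more than half of a compound's replicate wells show inhibition beyond 50%, single wells judged on their own value; inconclusive = some, but no more than half, of replicates pass 50% inhibition; inactive = no replicate passes 50% inhibition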;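 note: signal counts dimethyl H3K9 product captured on neutravidin plate; 0% = median of DMSO wells and 100% = 0.3 times that DMSO median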
# HDAC3 inh = human HDAC3 inhibition; O15379; recombinant HDAC3, fluorogenic peptide/trypsin coupled, fluorescence; inhibition, % at 8.3 µM; hit rate 0.15% among 320,000; AID 2718; in the data active = inhibition above about 26%, passing the limit was not always enough; inconclusive = no clear call, values can overlap the other calls
# Numbers without * were called inactive; ? = inconclusive; . = no result shown; + = active, no number.
SMILES,Arrestin-AP2 inh,LANA-H2B inh,DSG3 Ab inh,T cell HTS,JMJD2C inh,HDAC3 inh
COc1ccc(C(C#N)=Cc2ccccc2OC)cc1,.,.,104,.,.,.
N#CC1(NC(=O)CSc2nnc(C3CC3)n2N)CCCCC1,.,.,106,.,.,.
COCCCn1c(Cc2ccccc2)nnc1SCC(=O)N1CCCCC1,2,79*,105,420,-6,3
Nc1ccc(SCC(=O)Nc2cccc([N+](=O)[O-])c2)cc1,26,71*,.,.,8,5
C[C@@H]1CN([C@@H](C)CO)S(=O)(=O)c2ccc(-c3ccc(C#N)cc3)cc2O[C@@H]1CN(C)Cc1ccccn1,.,.,100,.,.,.
O=c1c(-c2ccccc2)c(O)c2cccc3c2n1CCC3,-1,20*,111,363,14,-10
Cc1onc(-c2ccccc2Cl)c1C(=O)N(Cc1ccccc1)C(C)C,3,2,105,165,1,-2
Cc1cc(C)c2cc(CN(CCO)C(=O)NC3CCCCC3)c(=O)[nH]c2c1,20,-6,101,290,1,3
C/C(=N\N=C1/NC(=O)C(C)S1)c1ccc([N+](=O)[O-])cc1 (stereo not drawn),32,16*,99,206,-6,-1
Cc1ccc2c(c1)C(=O)N1[C@H]3c4cc(C)ccc4OC[C@@H]3[C@H](c3ccccc3)[C@]1(C)C(=O)N2,.,104*,99,227,19,7
O=C(COc1ccc2c(-c3ccccc3)cc(=O)oc2c1)NCCN1CCOCC1,2,4,102,223,4,5
CCC1(c2ccc(C)cc2)NC(=O)N(C(C)C(=O)Nc2ccc(N3CCOCC3)cc2)C1=O (stereo not drawn),24,-7,99,338,-2,6
Cc1ccc(C(=O)N2CCCC(C(=O)Nc3cccc(-c4ccc(F)cc4)c3)C2)cn1 (stereo not drawn),8,0,106,273,14,-7
COc1ccc(NC(=O)c2oc3ccccc3c2NC(=O)c2ccc(OC)c(OC)c2)c(OC)c1,2,.,7.3*,.,.,.
CSc1nc2cc(Oc3cccc(Cl)c3Cl)c(Cl)cc2[nH]1,2,3,101,507,5,29*
Cc1nnc(NC(=O)c2ccc(-c3ccc(Cl)cc3)o2)s1,3,-5,22*,495,6,-1
N#Cc1cn(-c2ccccc2)nc1-c1ccc2c(c1)OCCO2,4,9,-0.9*,469,-17,-7
O=C(Cc1cccc2ccccc12)N1CCCc2ccccc21,3,3,103,164,58*,-2
COC(=O)c1c(=O)n(O)c2ccc(OC)cc2[n+]1[O-],7,55*,106,272,-10,2
Nc1cccc2c1C(=O)N(C(=O)c1cccc(S(=O)(=O)N3CCCC3)c1)C2=O,2,5,93,402,.,2
Cc1ccc(C(=O)OCC(=O)N(C)C2CCS(=O)(=O)C2)cc1S(=O)(=O)N1CCCCC1 (stereo not drawn),10,-4,101,238,22,1
NS(=O)(=O)c1ccc(N=Nc2c(O)ccc3ccccc23)cc1,-11,-5,71*,684,12,2
COc1ccc(NC(=O)/C(=C\c2ccco2)NC(=O)c2ccco2)cc1,21,-3,.,413,-2,-1
Cn1nc(CC(=O)Nc2ccc(N3CCN(C(=O)OC(C)(C)C)CC3)cc2)c2ccccc2c1=O,23,-2,86*,164,-8,-3
C=CCN(CC=C)C(=O)C1CCN(S(=O)(=O)c2ccc(N3CCCC3=O)cc2)CC1,6,15*,96,253,5,-4
COC(=O)c1ccc(C(=O)OC)c(NC(=O)COC(=O)C2CCCCC2)c1,0,-2,78,552,6,-9
COc1ccc(S(=O)(=O)Nc2ccc3c(c2)C(=O)N([C@H](C)CO)C[C@H](C)[C@H](CN(C)Cc2ccc(C(=O)O)cc2)O3)cc1,-2,0,105,914,51*,-1
CCN(CC)C(=O)c1ccccc1NC(=O)CN1C(=O)c2ccccc2C1=O,8,.,116,859,5,.
c1ccc(-c2nc(-c3ccco3)cs2)nc1,12,-3,100,285,56*,3
